Measurements from ChEMBL document CHEMBL1128351, “A novel pyrrolidine analog of histamine as a potent, highly selective histamine H3 receptor agonist” (J Med Chem, 1995).
Active and inactive are the calls of the source. No cut-off for these calls is given here.

Columns and labels:
Histamine H3 receptor = Histamine H3 receptor (Cavia porcellus, UniProt Q9JI35); assay: Binding affinity against Histamine H3 receptor
In short: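 H3 receptor binding Ki values are the mean of two independent experiments, with errors given as the range from the mean.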

Cavia porcellus [1] = assay: Effective dose was tested in vivo for 50% inhibition by an electrically induced CNS hypertension model after iv administration.; format: functional
In short: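 H3 agonist activity was measured in a CNS hypertension model with intravenous dosing. Values are ED50 in mg/kg, or % of the activity of the reference H3 agonist at 0.3 mg/kg.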

Histamine H1 receptor = Histamine H1 receptor (Cavia porcellus, UniProt P31389); assay: Binding affinity against H1 receptor
Cavia porcellus [2] = assay: Effective dose was tested in vivo for 50% inhibition by an H1 histamine-mediated bronchospasm after iv administration in guinea pig; format: functional; settings: Bronchiole
In short: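 Given intravenously and measured in an H1 histamine-mediated bronchospasm model. Value is expressed as ED50 in mg/kg.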

[3] = biological target: Histamine H1 receptor (Cavia porcellus) (UniProt P31389); settings: Ileum
[4] = biological target: Histamine H3 receptor (Cavia porcellus) (UniProt Q9JI35); settings: Ileum
[5] = biological target: Histamine H1 receptor (Cavia porcellus) (UniProt P31389); settings: Ileum, 10 uM
Cavia porcellus [6] = assay: Effective dose was tested in vivo for 50% inhibition by an H1 histamine-mediated bronchospasm in guinea pig; format: functional; settings: Bronchiole
[7] = biological target: Histamine H3 receptor (Cavia porcellus) (UniProt Q9JI35); settings: Ileum, 1 uM

Histamine H1 receptor, sequence (P31389 whole entry): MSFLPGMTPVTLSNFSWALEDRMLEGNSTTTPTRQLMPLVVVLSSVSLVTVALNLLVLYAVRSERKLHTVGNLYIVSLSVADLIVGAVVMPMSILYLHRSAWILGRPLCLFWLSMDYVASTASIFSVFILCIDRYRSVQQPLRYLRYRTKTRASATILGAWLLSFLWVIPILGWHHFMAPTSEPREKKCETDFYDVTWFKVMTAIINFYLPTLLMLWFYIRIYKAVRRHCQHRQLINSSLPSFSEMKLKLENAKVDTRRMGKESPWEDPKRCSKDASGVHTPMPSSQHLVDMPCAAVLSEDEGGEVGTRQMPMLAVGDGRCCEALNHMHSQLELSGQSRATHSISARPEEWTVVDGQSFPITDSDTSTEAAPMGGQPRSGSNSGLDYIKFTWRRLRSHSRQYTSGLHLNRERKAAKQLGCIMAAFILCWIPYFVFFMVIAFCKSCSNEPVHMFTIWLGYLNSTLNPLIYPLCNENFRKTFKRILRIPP
Histamine H3 receptor (Cavia porcellus), sequence (Q9JI35 whole entry): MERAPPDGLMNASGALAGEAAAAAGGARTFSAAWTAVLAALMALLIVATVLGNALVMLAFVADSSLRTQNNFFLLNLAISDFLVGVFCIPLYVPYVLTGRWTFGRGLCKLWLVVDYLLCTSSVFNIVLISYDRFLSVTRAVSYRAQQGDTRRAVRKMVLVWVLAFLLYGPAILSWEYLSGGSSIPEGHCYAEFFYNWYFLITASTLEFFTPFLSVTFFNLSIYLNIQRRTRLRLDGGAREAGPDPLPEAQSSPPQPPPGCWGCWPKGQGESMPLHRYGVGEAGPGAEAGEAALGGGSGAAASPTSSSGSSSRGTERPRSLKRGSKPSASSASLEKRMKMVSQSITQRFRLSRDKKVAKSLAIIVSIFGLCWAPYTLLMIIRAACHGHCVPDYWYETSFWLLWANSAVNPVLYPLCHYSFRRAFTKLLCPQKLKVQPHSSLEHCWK
Histamine H3 receptor, sequence (Q9JI35 whole entry): as above
Histamine H1 receptor (Cavia porcellus), sequence (P31389 whole entry): as the sequence (P31389 whole entry) above

Structure (SMILES) | Ki (Histamine H3 receptor) [nM] | Ki (Histamine H1 receptor) [µM] | further results
C[C@@]1(N)CCCC[C@@H]1c1cnc[nH]1 (racemic) | > 2000 |  | 
C[C@@H](N)Cc1c[nH]cn1 | 1.5 | > 10 | ED50 (Cavia porcellus [1]): 0.1 mg/kg; ED50 (Cavia porcellus [2]): 1.7 mg/kg; pD2 [3]: 5.4; pD2 [4]: 8.2
C[C@H]1NCC[C@@H]1c1c[nH]cn1 [listing 1 of 2 here] |  |  | pD2 [5]: inactive; pD2 [4]: 7.1
C[C@H]1NCC[C@@H]1c1c[nH]cn1 [listing 2 of 2 here] | 2.8 | > 10 | ED50 (Cavia porcellus [6]): > 100 mg/kg; ED50 (Cavia porcellus [1]): 0.18 mg/kg
C[C@@H](N)[C@@H](C)c1c[nH]cn1 (racemic) | 11 |  | 
N[C@H]1CCC[C@@H]1c1cnc[nH]1 (racemic) | 740 |  | 
C[C@H](c1c[nH]cn1)[C@@H](C)N (racemic) | 0.8 |  | 
C[C@]1(N)CCCC[C@@H]1c1c[nH]cn1 (racemic) | > 2000 |  | 
C[C@H]1NCC[C@@H]1c1c[nH]cn1 (racemic) | 8.7 |  | 
C[C@@H]1NCC[C@H]1c1c[nH]cn1 | 33 | > 10 | pD2 [7]: inactive
